Shown are actives, neighbours in structure and some others; about 2% of the full set was active somewhere.
CaV13 ICDI inh – Disruptors of the CACNA1D IQ motif to Ca2+-dependent inactivation inhibitor domain association, primary screening, Förster resonance energy transfer in intact living …; HEK cells, CFP/YFP FRET ICDI-IQ, plate reader, 10 min; percent FRET-ratio fall versus neutral wells; inhibition, % at 12.3 µM; 340,000 tested, 0.098% active;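 active = mean replicate inhibition of at least 30% and at least 1% of replicates passing that level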;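 note: 0% = median of the neutral control wells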
TWEAK-Fn14 inh – inhibitors of TWEAK-Fn14 interaction signaling; TWEAK-stimulated Fn14 reporter cells, luciferase luminescence, 8 h; inhibition, % at 10 µM; 360,000 tested, 2% active; AID 1159606; in the data active = inhibition above about 50%
LGR2 inh – Drosophila LGR2 receptor signaling inhibition; HEK293 LGR2, CRE-luciferase, bursicon-stimulated, 4 h; inhibition, % at 9.99 µM; 380,000 tested, 0.35% active; AID 720647;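 active = drop in luminescence signal, shown as inhibition above about 50% in the replicate tests, limit read from the data, passing the limit was not always enough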;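 note: agonist challenge used bursicon conditioned medium at about half maximal strength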
TROY signal inh – blocks TROY-dependent signaling in reporter cells; Q293 LMP1-TROYcd NF-kB luciferase reporter, 4 h; inhibition, % at 10 µM; 360,000 tested, 0.98% active; AID 1347056;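 active = compounds whose plate-normalised and pattern-corrected inhibition of the luciferase reporter signal at the single screening dose is 50% or more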
XiGFP reactiv – X-chromosome reactivation activator. XiGFP mouse fibroblasts, % GFP-positive cells imaging, 3 d; cells co-treated with 5-aza-dC sensitizer; scaled so ellipticine positive control = 100%. activation, % at 7.58 µM. 360,000 tested, 0.055% active. AID 743238;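 active = mean normalized replicate activation at least 10% and every replicate at or above 10%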;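 note: 0% = median of on-plate neutral control wells and 100% = ellipticine 6 µM median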
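System: 68-5-11 XiGFP fibroblast line; Timing: 3 days compound exposure; Compound dosing: one concentration, pinned; Benchmarks: positive control ellipticine, 6 µM final; Buffer or medium: DMEM containing 5-aza-dC.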
The depositor's hits bear a star; ? = inconclusive; nt = no result given; + = active, no number.

SMILES	CaV13 ICDI inh	TWEAK-Fn14 inh	LGR2 inh	TROY signal inh	XiGFP reactiv
Cn1nnnc1Sc1ncnc2scc(-c3ccc(Cl)cc3)c12	-4.6	75.2*	57.4*	63.9*	0.0
COc1cccc(C(=O)Nc2ccc3c(c2)C(=O)N(C)C[C@H](OC)[C@H](C)CN(C(=O)C2CCCC2)[C@@H](C)CO3)c1	nt	nt	11.3	nt	0.4
COc1cccc(S(=O)(=O)N2CC3(CN[C@H](CO)c4[nH]c5cc(OC)ccc5c43)C2)c1	nt	nt	-28.2	nt	0.2
Cc1ccc(NC(=O)C(=Cc2ccc(C(=O)O)cc2)C(=O)Nc2ccc(C)cc2C)c(C)c1	nt	69.9*	nt	-24.8	nt
Cc1ccc(S(=O)(=O)N(C)C[C@@H]2OCc3cn(nn3)CCCC(=O)N([C@@H](C)CO)C[C@@H]2C)cc1	nt	nt	5.7	nt	0.0
O=[N+]([O-])c1ccc(N/N=C\c2cccn2-c2ccccc2)nc1	-8.8	51.8*	-8.6	-30.0	nt
O=C(CCCn1c(=O)c2sccc2n(Cc2cc(=O)n3ccccc3n2)c1=O)NCc1ccco1	+	0.2	12.2	-3.3	0.2
C[C@H](CO)N1C[C@H](C)[C@H](CN(C)C(=O)Nc2ccccc2F)Oc2cc(-c3ccc(C(=O)N(C)C)cc3)ccc2S1(=O)=O	nt	nt	13.3	nt	-1.8
COc1cc(C(C)=O)ccc1OCC(=O)Nc1ccc(S(=O)(=O)N2CCCCC2)cc1	-6.0	14.3	-14.3	9.0	-0.1
COc1ccc(-c2nc(CN3CCN(c4cc(C)nc(C)c4)CC3)c(C)o2)c2ccccc12	-6.1	-19.1	13.4	-24.1	0.2
CCCC(C(=O)NCc1ccco1)N(CC1CCCO1)C(=O)CNS(=O)(=O)c1ccc(F)cc1 (configuration not stated)	-7.4	-4.0	-17.8	-19.2	-0.1
Cc1ccc2nc(-c3cc(-c4ccccc4)no3)cn2c1	-21.9	78.7*	nt	40.9	0.1
C[C@@H]1CCCCO[C@@H](CN(C)C(=O)Nc2ccc3c(c2)OCO3)[C@H](C)CN([C@H](C)CO)C(=O)c2cc(NS(=O)(=O)c3cn(C)cn3)ccc2O1	nt	nt	-1.6	nt	-0.9
C[C@H](O)C#Cc1cnc2c(c1)C(=O)N([C@@H](C)CO)C[C@@H](C)[C@H](CN(C)C(=O)c1ccc(F)cc1)O2	nt	nt	25.5	nt	-0.3
O=C(Nc1ccc(NC(=O)C2CC2)cc1)c1ccco1	-5.9	31.5	-8.1	-50.2	0.0
CC(C)NC(=O)Nc1ccc2c(c1)C(=O)N(C)C[C@@H](C)[C@H](CN(C)C(=O)NC(C)C)O2	nt	nt	nt	nt	0.3
COc1cc(-c2nc3ccccc3s2)ccc1O	-11.0	-17.4	nt	-17.3	nt
COc1ccc(-c2n(Cc3ccccc3)c3ccccc3[n+]2Cc2ccccc2)cc1	6.3	38.3	26.9	50.1*	0.0
COc1cccc(C(c2c(NC(=O)c3ccco3)sc(C)c2C)N2CCOCC2)c1 (configuration not stated)	-17.1	81.6*	24.5	35.8	-0.1
O=C(C[C@@H]1C[C@@H]2c3cc(NC(=O)C4CCOCC4)ccc3O[C@@H]2[C@@H](CO)O1)NCCc1ccccc1	nt	nt	-13.7	nt	0.4
C[C@@H]1CCCCO[C@@H](CN(C)C(=O)NC2CCCCC2)[C@@H](C)CN([C@@H](C)CO)C(=O)c2cc(NS(=O)(=O)c3cccs3)ccc2O1	nt	nt	17.1	nt	-0.4
COc1ccc2cc(C(N)=O)c(=Nc3ccc(C)cc3)oc2c1	-5.2	66.8*	-13.5	7.1	0.0
Cc1cc(C)c(CSc2ncc(-c3ccc([N+](=O)[O-])cc3)[nH]2)c(C)c1	-4.6	41.0	3.3	56.5*	nt
O=C1N[C@H](Cc2ccccc2)COCc2cn(nn2)CC[C@@H]1Cc1cccc(Cl)c1	nt	nt	nt	nt	0.1
CCOC(=O)c1c(NC(=O)CSc2nc3ccccc3o2)sc(C(C)=O)c1C	-18.1	68.6*	-20.9	33.8	-0.1
SMILES	CaV13 ICDI inh	TWEAK-Fn14 inh	LGR2 inh	TROY signal inh	XiGFP reactiv
CCCCCCCCCc1nc2sc3c(c2c(=O)n1NC(=O)c1ccc([N+](=O)[O-])cc1)CC(C)(C)OC3	-5.7	55.7*	23.7	42.5	0.1
O=[N+]([O-])c1ccc(NC(=S)N2CCN(c3ccccc3)CC2)cc1	-2.6	55.9*	4.3	7.8	0.0
Cn1c(CCN2CCN(c3ccccn3)CC2)nc2cc(NC(=O)COc3ccc(Cl)cc3)ccc21	-12.5	54.2*	12.3	50.1*	0.0
Cc1cc(-c2ccc(C)c(S(=O)(=O)NCc3cccc(Br)c3)c2)on1	-4.4	-11.7	14.2	8.0	0.4
CN(C)S(=O)(=O)c1cccc(NC(=S)NC23CC4CC(CC(C4)C2)C3)c1	-2.0	62.5*	-7.3	9.1	0.0
N#C/C(=N\Nc1cccc(C(F)(F)F)c1)C(=O)c1csc(-c2cccnc2)n1	-1.5	-16.3	11.8	66.2*	0.2
CN(C)c1ccc(/C=C(/C#N)C(=O)NCc2ccccc2)o1	-4.3	-21.9	-28.4	-37.7	16.9*
COc1ccc(-c2cc(C(=O)N3CCCCCC3)no2)cc1	-6.9	27.9	8.3	-9.7	-0.1
O=C(Nc1ccc(NC(=O)C2CCCCC2)cn1)c1ccco1	-2.2	75.2*	nt	30.1	nt
Cn1c(CN2CCCCC2)nc2cc(NC(=O)c3ccccc3Cl)ccc21	-7.1	51.7*	-25.0	22.0	nt
Cc1oc(-c2cccc3ccccc23)nc1CN1CCN(c2ncnc3ccccc23)CC1	-0.6	68.8*	33.5	41.9	0.0
Cn1nnnc1Sc1ncnc2scc(-c3ccc4c(c3)OCO4)c12	-7.1	58.2*	?	13.4	0.1
O=C1C(F)=CC(COC(c2ccccc2)(c2ccccc2)c2ccccc2)OC1n1cc(F)c(=O)[nH]c1=O (configuration not stated)	-6.0	108.6*	26.6*	45.7	-0.2
O=C(Nc1ccc(F)cc1)N1CCCCN2[C@H](CO)[C@H](c3ccc(C#CC4CC4)cc3)[C@@H]2C1	nt	nt	23.5	nt	0.2
C[C@H](CO)N1C[C@H](C)[C@H](CN(C)CC2CC2)Oc2ccc(NC(=O)c3ccncc3)cc2CC1=O	nt	nt	12.2	nt	-1.2
C[C@H](CO)N1C[C@H](C)[C@@H](CN(C)S(=O)(=O)c2cccs2)Oc2ccc(NC(=O)CCN3CCOCC3)cc2CC1=O	nt	nt	-0.5	nt	-0.1
Cc1cccc(/C=C\c2nc3ccccc3c(=O)[nH]2)c1	-3.1	28.5	-8.2	-19.4	0.0
COc1ccc(/C=C/C(O)=C2/C(=O)N(C)C3(C)CC2c2ccccc2O3)cc1 (configuration not stated)	nt	27.5	nt	-14.1	nt
C/C=C/c1ccc([C@@H]2[C@@H](CN(C)C(=O)CC3CC3)N(C(=O)C3CC3)[C@H]2CO)cc1	nt	nt	15.0	nt	0.3
O=C(c1cc(-c2ccc(Cl)cc2Cl)on1)N1CCOCC1	-7.5	70.8*	?	31.1	nt
Cc1c(CCC(=O)NCC(=O)NCC(=O)O)c(=O)oc2cc3oc4c(c3cc12)CCCC4	-1.7	9.2	-10.2	-10.2	0.2
CN1CCN(C(=O)C[C@H]2CC[C@@H]3[C@@H](COc4ccc(NC(=O)C5CCCC5)cc4C(=O)N3C)O2)CC1	nt	nt	-3.3	nt	0.0
Cc1ccc(S(=O)(=O)N(C)C[C@@H]2Oc3cc(Br)ccc3S(=O)(=O)N([C@H](C)CO)C[C@@H]2C)cc1	nt	nt	-8.1	nt	0.2
CNC[C@H]1Oc2ncc(-c3cccc(F)c3)cc2C(=O)N([C@H](C)CO)C[C@H]1C	nt	nt	-11.1	nt	0.2

Screening data deposited in PubChem by several laboratories.
